In ChEMBL document CHEMBL4837193 (Eur J Med Chem, 2021):

Tests used:
HeLa = test: Antiproliferative activity against human HeLa cells assessed as cell growth inhibition after 48 hrs by MTT assay; type: functional, cell-based
Outline: (§1)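 Cells grown at 37 °C with CO2 in RPMI-1640 or DMEM plus 10% FBS. Seeded at 2 × 10³ per well, attached 24 h, then medium changed. Compound exposure 48 h at 37 °C, DMSO 0.1% as vehicle. MTT added and incubated a further 4 h. Crystals dissolved, absorbance read at 570 nm. IC50 from curve fitting, mean ± SD of three independent experiments.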

T47D = test: Antiproliferative activity against human T47D cells assessed as cell growth inhibition after 48 hrs by MTT assay; type: functional, cell-based
HT-29 = test: Antiproliferative activity against human HT29 cells assessed as cell growth inhibition after 48 hrs by MTT assay; type: functional, cell-based; settings: HT-29, 48 h
A549 = test: Antiproliferative activity against human A549 cells assessed as cell growth inhibition after 48 hrs by MTT assay; type: functional, cell-based; settings: A549, 48 h; outline: as §1
HCT-116 = test: Antiproliferative activity against human HCT-116 cells assessed as cell growth inhibition after 48 hrs by MTT assay; type: functional, cell-based; settings: HCT-116, 48 h; outline: as §1
HepG2 = test: Antiproliferative activity against human HepG2 cells assessed as cell growth inhibition after 48 hrs by MTT assay; type: functional, cell-based; settings: HepG2, 48 h; outline: as §1
HEK293 = test: Antiproliferative activity against human HEK293 cells assessed as cell growth inhibition after 48 hrs by MTT assay; type: cell-based; settings: HEK293, 48 h; outline: as §1
Tubulin (Homo sapiens) = Tubulin (Homo sapiens) (UniProt P68371+Q9H4B7+P0DPH7+P68366+Q13509+Q71U36+P04350+Q3ZCM7+P07437+P68363+Q9BQE3+Q6PEY2+Q13885+Q9BVA1+Q9BUF5); test: Inhibition of tubulin polymerization (unknown origin) at 10 uM measured after 30 mins every 1 min for 20 mins by spectrophotometric method; type: protein-complex assay
Outline: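 Tubulin at 2 mg/mL in PEM buffer (100 mM PIPES pH 6.9, 1 mM MgCl2, 1 mM EGTA, 5% glycerol) preincubated on ice with compound or DMSO, then GTP added. After 0.5 h, A340 read every 1 min for 20 min at 37 °C. Plateau values used. Single-point inhibition at 10 µM; IC50 is the concentration halving polymerization at 20 min, mean ± SD of three experiments.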

COc1cc(-c2nc3nccc(-c4cc(Cl)c(NC(C)=O)c(Cl)c4)n3n2)cc(OC)c1OC
IC50 (HeLa): > 30 µM

COc1cc(-c2nc3nccc(-c4ccccc4C)n3n2)cc(OC)c1OC
IC50 (HeLa): > 30 µM

COc1cc(-c2nc3nccc(-c4ccco4)n3n2)cc(OC)c1OC
IC50 (HeLa): > 30 µM

COc1cc(-c2ccnc3nc(-c4ccc(C)cc4)nn23)cc(OC)c1OC
IC50 (HeLa): > 30 µM

COc1cc(-c2nc3nccc(-c4ccc(C(F)(F)F)cc4)n3n2)cc(OC)c1OC
IC50 (HeLa): > 30 µM

COc1cc(-c2nc3nccc(-c4ccc(Cl)c(Cl)c4)n3n2)cc(OC)c1OC
IC50 (HeLa): > 30 µM

COc1ccc(-c2ccnc3nc(-c4cc(OC)c(OC)c(OC)c4)nn23)cc1
IC50 (HeLa): > 30 µM

COc1cc(-c2nc3nccc(-c4cccnc4)n3n2)cc(OC)c1OC
IC50 (HeLa): > 30 µM

COc1ccc(-c2ccnc3nc(-c4cc(OC)c(OC)c(OC)c4)nn23)cc1N
IC50 (HeLa): 0.4 µM
IC50 (T47D): > 100 µM
IC50 (HT-29): 11.5 µM
IC50 (A549): > 100 µM
IC50 (HCT-116): 91.1 µM
IC50 (HepG2): 41.2 µM
IC50 (HEK293): > 100 µM
inhibition (Tubulin (Homo sapiens)): 12%

COc1ccc(/C=C\c2cc(OC)c(OC)c(OC)c2)cc1O [COMBRETASTATIN A4]
IC50 (T47D): 0.027 µM
IC50 (HepG2): 5.29 µM

COc1cc(-c2nc3nccc(-c4cc5ccccc5oc4=O)n3n2)cc(OC)c1OC
IC50 (HeLa): > 30 µM

COc1ccc(-c2nc3nccc(-c4cc(OC)c(OC)c(OC)c4)n3n2)cc1NC(C)=O
IC50 (HeLa): 0.28 µM
IC50 (T47D): 5.67 µM
IC50 (HT-29): 1.66 µM
IC50 (A549): 34.6 µM
IC50 (HCT-116): 22.4 µM
IC50 (HepG2): > 100 µM
IC50 (HEK293): 82.1 µM
inhibition (Tubulin (Homo sapiens)): 16%

COc1cc(-c2nc3nccc(-c4cccs4)n3n2)cc(OC)c1OC
IC50 (HeLa): > 30 µM

COc1cc(-c2nc3nccc(-c4ccc([N+](=O)[O-])cc4)n3n2)cc(OC)c1OC
IC50 (HeLa): > 30 µM
